T/C, Control and Effect data for three molecules are collected here from ChEMBL document CHEMBL1124248, “Preparation and antischistosomal and antitumor activity of hycanthone and some of its congeners. Evidence for the mode of action of hycanthone” (1988).

Values joined by “and” are separate entries in the source; they are usually repeats but may differ in a detail not shown here. Equal values may be shown once.

What all share (assay type): functional
In assay [1] the test system is Mus musculus. Nature of the assay: In vivo antitumor activity against p-388 lymphocytic leukemia in mice at 6.25 mg/kg (Duplicate value). Put shortly: (§1)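 Murine P388 lymphocytic leukemia model tested by the National Cancer Institute. Compound given once daily for 9 days; activity expressed as T/C.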
The test system of assay [2] is Schistosoma mansoni. Description: Incorporation of 1.3 [3H]uridine in hycanthone(HC) resistant Schistosoma mansoni. Put shortly:
(§2)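 Adult HC-resistant S. mansoni were treated in vitro, and [3H]uridine incorporation by the worms was measured. Values are % of control. Concentrations are given in M × 10^6.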

The subject of assay [3] is Schistosoma mansoni. Description: Day 50% survival of worms in culture of HC resistant Schistosoma mansoni. In short, it runs like this:
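Adult HC-resistant S. mansoni were exposed in vitro and kept in culture. The value is the day by which 50% of worms were dead. Cultures were ended at different times in different experiments. Concentrations are given in M × 10^6.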

The subject of assay [4] is Mus musculus. Nature of the assay: In vivo antitumor activity against p-388 lymphocytic leukemia in mice at 50 mg/kg. In short, it runs like this:
as §1

In assay [5] the test system is Schistosoma mansoni. Description: Incorporation of 6.3 M*10e6 [3H]uridine in hycanthone(HC) sensitive Schistosoma mansoni.
Assay [6] deals with Mus musculus. Nature of the assay: In vivo antitumor activity against p-388 lymphocytic leukemia in mice at 12.5 mg/kg (Duplicate value). Put shortly: as §1
The test system of assay [7] is Mus musculus. Nature of the assay: In vivo antitumor activity against p-388 lymphocytic leukemia in mice at 25 mg/kg (Duplicate value). Put shortly:
as §1

Assay [8] deals with Schistosoma mansoni. Description: Day 50% survival of worms in culture of HC sensitive Schistosoma mansoni.
Assay [9] has as its system Schistosoma mansoni. Description: Incorporation of 1.3 M *10e6 [3H]uridine in hycanthone(HC) sensitive Schistosoma mansoni.
In assay [10] the test system is Mus musculus. Nature of the assay: In vivo antitumor activity against p-388 lymphocytic leukemia in mice at 12.5 mg/kg. Put shortly: as §1
The test system of assay [11] is Mus musculus. Description: In vivo antitumor activity against p-388 lymphocytic leukemia in mice at 1.5 mg/kg. Put shortly: as §1
The test system of assay [12] is Mus musculus. Description: In vivo antitumor activity against p-388 lymphocytic leukemia in mice at 6.25 mg/kg. In short, it runs like this:
as §1

Assay [13] deals with Mus musculus. Description: In vivo antitumor activity against p-388 lymphocytic leukemia in mice at 3.12 mg/kg. In short, it runs like this:
as §1

The subject of assay [14] is Schistosoma mansoni. Description: Incorporation of 0.9 M *10e6 [3H]uridine in hycanthone(HC) sensitive Schistosoma mansoni.
Assay [15] has as its system Schistosoma mansoni. Nature of the assay: Incorporation of 4.5M*10e6 [3H]uridine in hycanthone(HC) resistant Schistosoma mansoni. In short, it runs like this:
as §2

For assay [16], the system named is Schistosoma mansoni. Description: Incorporation of 0.9 M *10e6 [3H]uridine in hycanthone(HC) resistant Schistosoma mansoni. Put shortly:
as §2

For assay [17], the system named is Schistosoma mansoni. Nature of the assay: Incorporation of 4.5 M*10e6 [3H]uridine in hycanthone(HC) sensitive Schistosoma mansoni.

For `CCN(CC)CCNc1ccc(COC(C)=O)c2sc3ccccc3c(=O)c12`, the T/C in the assay on Mus musculus [1] stood at 123%; with Mus musculus [4], 118%; in the assay on Mus musculus [6], 129%; in the assay on Mus musculus [7], 125%. Further, the Control was determined as 19% in the assay on Schistosoma mansoni [2], 4% in the assay on Schistosoma mansoni [5] and 13% in the assay with Schistosoma mansoni [9]. Also, the Effect in the assay on Schistosoma mansoni [3] was >15 days and 7 days; with Schistosoma mansoni [8], 7 days.
`CNC(=O)OCc1ccc(NCCN(C)C)c2c(=O)c3cc(O)ccc3sc12`: the T/C in the assay with Mus musculus [10] came out at 112; with Mus musculus [11] it was 134; in the assay on Mus musculus [12] it was 127; in the assay with Mus musculus [13], 130.
Consider `CCN(CC)CCNc1ccc(COC(=O)c2cc([N+](=O)[O-])cc([N+](=O)[O-])c2)c2sc3ccccc3c(=O)c12`, for which the Control came out at 50% in the assay on Schistosoma mansoni [14], 105% with Schistosoma mansoni [15], 95% with Schistosoma mansoni [16] and 0% in the assay with Schistosoma mansoni [17]. Besides, the Effect was above 17 days in the assay on Schistosoma mansoni [3] and 7 days in the assay on Schistosoma mansoni [8].
